For one test, the system named is HeLa. The test can be described thus: Cytotoxicity against human HeLa cells by MTT assay. The class given is functional, cell-based. An outline of the steps:
(§1)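 Growth inhibition in 96-well plates, read by cell-mediated reduction of tetrazolium (MTT) to insoluble formazan, with doxorubicin as standard. Cell lines are A549 (alveolar adenocarcinoma, CCL-185), HeLa (cervical, CCL-2), MDA-MB-231 (breast, HTB26), MCF7 (breast, HTB22) and normal embryonic kidney HEK293. IC50 taken from plotted absorbance data, given as mean ± SD of three independent determinations.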
Background: Tetrazolium dyes change colour on reduction, which living cells bring about.

The subject of a further test is HEK293. Description: Cytotoxicity against HEK293 cells by MTT assay. Format: cell-based. As to conditions: Homo sapiens. The essentials: as §1
The subject of another test is A549. The test can be described thus: Cytotoxicity against human A549 cells by MTT assay. The class given is functional, cell-based. The essentials: as §1
For a further test, the system named is MDA-MB-231. The test can be described thus: Cytotoxicity against human MDA-MB-231 cells by MTT assay. Format: functional, cell-based. An outline of the steps: as §1
In a further test the test system is MCF7. Description: Cytotoxicity against human MCF7 cells by MTT assay. Format: functional, cell-based. An outline of the steps: as §1

pIC50: −log10 of the molar value.

The term pIC50 denotes −log10 of the IC50, conventionally taken in molar units. Low readings indicate a large IC50, high ones a small IC50.

In the case of `Cc1ccc(C(=O)CN2C(=O)S/C(=C\C3=C(Cl)c4ccccc4CCC3)C2=O)cc1`, the pIC50 was 5.10 in the test with HeLa; less than 4.00 in the test on HEK293; less than 4.00 in the test with A549; 5.23 in the test with MDA-MB-231; less than 4.00 in the test with MCF7.

For `O=C(CN1C(=O)CSC1=O)c1ccccc1`, the pIC50 in the test on HeLa was less than 4.00; with HEK293 it was less than 4.00; in the test with A549, 4.85; with MDA-MB-231, less than 4.00; in the test on MCF7, less than 4.00.

Take `Cc1cc2c(cc1C)C(Cl)=C(/C=C1\SC(=O)N(CC(=O)c3ccc(Cl)cc3)C1=O)CCC2`: the pIC50 with HeLa was less than 4.00; with HEK293, less than 4.00; with A549 it was 5.46; with MDA-MB-231 it was less than 4.00; with MCF7, 5.01.

Regarding `COc1ccc(C(=O)CN2C(=O)S/C(=C\C3=C(Cl)c4cc(C)c(C)cc4CCC3)C2=O)cc1`, the pIC50 in the test on HeLa was 4.75; with HEK293, less than 4.00; with A549 it was less than 4.00; with MDA-MB-231 it was 5.10; in the test with MCF7, less than 4.00.

For `COc1ccc(C(=O)CN2C(=O)S/C(=C\C3=C(Cl)c4ccccc4CCC3)C2=O)cc1`, the pIC50 in the test on HeLa is less than 4.00; with HEK293, less than 4.00; in the test on A549 it was 5.26; in the test on MDA-MB-231, less than 4.00; with MCF7 it was 5.05.

With `O=C(CN1C(=O)S/C(=C\C2=C(Cl)c3ccccc3CCC2)C1=O)c1ccc(Cl)cc1`, the pIC50 with HeLa, with HEK293, in the test with A549, in the test with MDA-MB-231 and in the test on MCF7 was less than 4.00 each time.

Turning to `COc1ccc(C(=O)CN2C(=O)CSC2=O)cc1`, the pIC50 with HeLa, in the test on HEK293, in the test on A549, in the test with MDA-MB-231 and in the test on MCF7 was less than 4.00 throughout.

Take `O=C1NC(=O)/C(=C/C2=C(Cl)c3ccccc3CCC2)S1`: the pIC50 with HeLa, in the test on HEK293, with A549, in the test on MDA-MB-231 and with MCF7 was less than 4.00 each time.

Consider `O=C(CN1C(=O)S/C(=C\C2=C(Cl)c3ccccc3CCC2)C1=O)c1ccccc1`, for which the pIC50 in the test with HeLa is 5.53; in the test on HEK293 it was less than 4.00; in the test with A549, 5.31; in the test with MDA-MB-231, 4.87; in the test on MCF7 it was 5.27.

As to `O=C(CN1C(=O)CSC1=O)c1ccc(Br)cc1`, the pIC50 is less than 4.00 in the test on HeLa; less than 4.00 in the test on HEK293; 4.64 in the test with A549; less than 4.00 in the test with MDA-MB-231; less than 4.00 in the test on MCF7.

Take `Cc1cc2c(cc1C)C(Cl)=C(/C=C1\SC(=O)N(CC(=O)c3ccccc3)C1=O)CCC2`: the pIC50 is 5.10 with HeLa; less than 4.00 with HEK293; less than 4.00 with A549; less than 4.00 in the test on MDA-MB-231; less than 4.00 in the test on MCF7.

Take `Cc1ccc(C(=O)CN2C(=O)CSC2=O)cc1`: the pIC50 is less than 4.00 with HeLa; less than 4.00 in the test on HEK293; 4.77 with A549; less than 4.00 in the test with MDA-MB-231; less than 4.00 in the test with MCF7.

For the molecule `Cc1cc2c(cc1C)C(Cl)=C(/C=C1\SC(=O)N(CC(=O)c3ccc(Br)cc3)C1=O)CCC2`, the pIC50 was less than 4.00 with HeLa; less than 4.00 in the test with HEK293; 5.01 with A549; less than 4.00 in the test with MDA-MB-231; 4.43 in the test with MCF7.

As for `Cc1ccc(C(=O)CN2C(=O)S/C(=C\C3=C(Cl)c4cc(C)c(C)cc4CCC3)C2=O)cc1`, the pIC50 in the test with HeLa is less than 4.00; in the test with HEK293, less than 4.00; with A549 it was less than 4.00; in the test with MDA-MB-231, 4.87; with MCF7, 5.72.

Turning to `O=C(CN1C(=O)S/C(=C\C2=C(Cl)c3ccccc3CCC2)C1=O)c1ccc(Br)cc1`, the pIC50 in the test on HeLa was less than 4.00; in the test with HEK293 it was less than 4.00; in the test on A549, 5.24; in the test with MDA-MB-231 it was less than 4.00; with MCF7, 4.29.

As to `COc1cccc2c1C(=O)c1c(O)c3c(c(O)c1C2=O)C[C@@](O)(C(=O)CO)C[C@@H]3O[C@H]1C[C@H](N)[C@H](O)[C@H](C)O1` [DOXORUBICIN], the pIC50 in the test on HEK293 is less than 4.00.

With `O=C(CN1C(=O)CSC1=O)c1ccc(Cl)cc1`, the pIC50 with HeLa was less than 4.00; in the test with HEK293, 4.85; in the test with A549 it was less than 4.00; with MDA-MB-231 it was less than 4.00; in the test with MCF7, less than 4.00.

Consider `Cc1cc2c(cc1C)C(Cl)=C(/C=C1\SC(=O)NC1=O)CCC2`, for which the pIC50 was 5.23 with HeLa; less than 4.00 with HEK293; 5.27 in the test on A549; 5.24 with MDA-MB-231; less than 4.00 in the test with MCF7.

Values taken from ChEMBL document CHEMBL3098029, “Studies on the synthetic and structural aspects of benzosuberones bearing 2, 4-thiazolidenone moiety as potential anti-cancer agents” (Eur J Med Chem, 2014).
